According to ChEMBL document CHEMBL1275435, “A naturally occurring proline-to-alanine amino acid change in Fks1p in Candida parapsilosis, Candida orthopsilosis, and Candida metapsilosis accounts for reduced echinocandin susceptibility” (Antimicrob Agents Chemother, 2008):
Converted amounts (≈) assume the structure as drawn. *1 amine or outer side, *2 acyl side, *3 side chain or, on linkers, in order; H or OH if unused. Where a SMILES comes first, the peptide text is derived from it. Bridges are numbered along the chain shown (N, C = ends). [ ]: non-standard residue; d: D form. The star is where a group is joined. hTyr(3S-OH,4S-OH,3'-OSO3H) = N[C@H](C(=O)O)[C@H](O)[C@@H](O)c1ccc(O)c(OS(=O)(=O)O)c1; Orn(4R-OH,5R-OH) = O=C([C@H](C[C@@H](O)[C@@H](O)N[*:3])N[*:1])[*:2]; Pro(3S-OH,4S-Me) = C[C@H]1CN[C@H](C(=O)O)[C@H]1O; X1 = CCCCCOc1ccc(-c2cc(-c3ccc(C(=O)*)cc3)no2)cc1; Gln(3R-OH) = NC(=O)C[C@@H](O)[C@H](N)C(=O)O; Hyp = O=C(O)[C@@H]1C[C@@H](O)CN1

Columns and labels:
Saccharomyces cerevisiae [1] = assay: Antifungal activity against Saccharomyces cerevisiae BY4742 by CLSI method; type: functional
Saccharomyces cerevisiae [2] = assay: Antifungal activity against FKS1 deficient Saccharomyces cerevisiae BY4742 by CLSI method; type: functional
[3] = Inhibition of Candida orthopsilosis H10 glucan synthase assessed as [3H]UDPG incorporation
Procedure, shortened: (§1)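 Cells were grown with vigorous shaking at 30°C to early stationary phase in YPD. Membrane GS was partially purified by product entrapment, using 10-fold more cells for low-activity strains. The polymerization assay was started by adding GS, with drug serially diluted from 0.01 to 10,000 ng/ml. Reactions ran 60 min at 25°C and were stopped on ice. IC50 came from sigmoidal variable-slope fits, as arithmetic means ± SD of three repetitions on three days.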

[4] = Inhibition of Candida albicans M122 glucan synthase assessed as [3H]UDPG incorporation; procedure, shortened: as §1
Candida orthopsilosis [5] = assay: Antifungal activity against Candida orthopsilosis 981224 by CLSI method; type: functional; conditions: Lodderomyces orthopsilosis
[6] = Inhibition of Candida albicans ATCC 90028 glucan synthase assessed as [3H]UDPG incorporation; procedure, shortened: as §1
[7] = Inhibition of Candida albicans ATCC 36082 glucan synthase assessed as [3H]UDPG incorporation; procedure, shortened: as §1
Candida albicans [8] = assay: Antifungal activity against Candida albicans Sc5314 by CLSI method; type: functional
[9] = Inhibition of Candida parapsilosis ATCC 22019 glucan synthase by assessed as [3H]UDPG incorporation; procedure, shortened: as §1
Candida parapsilosis [10] = assay: Antifungal activity against Candida parapsilosis H4 by CLSI method; type: functional; conditions: Lodderomyces parapsilosis
[11] = Inhibition of Candida glabrata ATCC 90030 glucan synthase assessed as [3H]UDPG incorporation; design: species or system Nakaseomyces glabratus; procedure, shortened: as §1
[12] = Inhibition of Saccharomyces cerevisiae BY4742 glucan synthase assessed as [3H]UDPG incorporation; procedure, shortened: as §1
[13] = Inhibition of Saccharomyces cerevisiae BY4742-FKS1P649A mutant glucan synthase assessed as [3H]UDPG incorporation; procedure, shortened: as §1
Candida parapsilosis [14] = assay: Antifungal activity against Candida parapsilosis ATCC 22019 by CLSI method; type: functional; conditions: Lodderomyces parapsilosis
[15] = Inhibition of Candida glabrata T51916 glucan synthase assessed as [3H]UDPG incorporation; design: species or system Nakaseomyces glabratus; procedure, shortened: as §1
Candida parapsilosis [16] = assay: Antifungal activity against Candida parapsilosis H5 by CLSI method; type: functional; conditions: Lodderomyces parapsilosis
Candida albicans [17] = assay: Antifungal activity against Candida albicans ATCC 90028 by CLSI method; type: functional
Nakaseomyces glabratus [18] = assay: Antifungal activity against Candida glabrata ATCC 90030 by CLSI method; type: functional
Candida metapsilosis [19] = assay: Antifungal activity against Candida metapsilosis am-2006-0113 by CLSI method; type: functional; conditions: Lodderomyces metapsilosis
[20] = Inhibition of Candida albicans Sc5314 glucan synthase assessed as [3H]UDPG incorporation; procedure, shortened: as §1
[21] = Inhibition of Candida parapsilosis H4 glucan synthase assessed as [3H]UDPG incorporation; procedure, shortened: as §1
Saccharomyces cerevisiae [22] = assay: Antifungal activity against Saccharomyces cerevisiae BY4742-FKS1P649A mutant by CLSI method; type: functional
Procedure, shortened: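 Broth microdilution following CLSI M27-A2, run in YPD broth (1% yeast extract, 2% Bacto peptone, 2% dextrose). MICs are geometric means of at least three repetitions on three separate days.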

Candida orthopsilosis [23] = assay: Antifungal activity against Candida orthopsilosis H10 by CLSI method; type: functional; conditions: Lodderomyces orthopsilosis
[24] = Inhibition of Candida metapsilosis am-2006-0113 glucan synthase assessed as [3H]UDPG incorporation; procedure, shortened: as §1
Candida albicans [25] = assay: Antifungal activity against Candida albicans ATCC 36082 by CLSI method; type: functional
[26] = Inhibition of Candida metapsilosis 960161 glucan synthase assessed as [3H]UDPG incorporation; procedure, shortened: as §1
Candida albicans [27] = assay: Antifungal activity against Candida albicans M122 by CLSI method; type: functional
[28] = Inhibition of Candida parapsilosis H5 glucan synthase assessed as [3H]UDPG incorporation; procedure, shortened: as §1
[29] = Inhibition of Candida orthopsilosis 981224 glucan synthase assessed as [3H]UDPG incorporation; procedure, shortened: as §1
Candida metapsilosis [30] = assay: Antifungal activity against Candida metapsilosis 960161 by CLSI method; type: functional; conditions: Lodderomyces metapsilosis
Nakaseomyces glabratus [31] = assay: Antifungal activity against Candida glabrata T51916 by CLSI method; type: functional

CCCCCOc1ccc(-c2cc(-c3ccc(C(=O)N[C@H]4C[C@@H](O)[C@@H](O)NC(=O)[C@@H]5[C@@H](O)[C@@H](C)CN5C(=O)[C@H]([C@H](O)CC(N)=O)NC(=O)[C@H]([C@H](O)[C@@H](O)c5ccc(O)c(OS(=O)(=O)O)c5)NC(=O)[C@@H]5C[C@@H](O)CN5C(=O)[C@H]([C@@H](C)O)NC4=O)cc3)no2)cc1 [MICAFUNGIN] (X1-[Orn(4R-OH,5R-OH)]T[Hyp][hTyr(3S-OH,4S-OH,3'-OSO3H)][Gln(3R-OH)][Pro(3S-OH,4S-Me)]; lactam 1-C)
MIC (Saccharomyces cerevisiae [1]): 0.03 µg/mL (≈ 0.0236 µM) | MIC (Saccharomyces cerevisiae [2]): 0.015 µg/mL (≈ 0.0118 µM) | IC50 [3]: 0.1527 µg/mL (≈ 0.12 µM) | Ki [3]: 0.1775 µg/mL (≈ 0.14 µM) | IC50 [4]: 0.9431 µg/mL (≈ 0.742 µM) | Ki [4]: 2.59 µg/mL (≈ 2.04 µM) | MIC (Candida orthopsilosis [5]): 1.26 µg/mL (≈ 0.992 µM) | IC50 [6]: 0.0102 µg/mL (≈ 0.00803 µM) | Ki [6]: 0.0235 µg/mL (≈ 0.0185 µM) | IC50 [7]: 0.01888 µg/mL (≈ 0.0149 µM) | Ki [7]: 0.0155 µg/mL (≈ 0.0122 µM) | MIC (Candida albicans [8]): 0.05 µg/mL (≈ 0.0394 µM) | IC50 [9]: 0.24527 µg/mL (≈ 0.193 µM) | Ki [9]: 0.476 µg/mL (≈ 0.375 µM) | MIC (Candida parapsilosis [10]): 1.12 µg/mL (≈ 0.882 µM) | IC50 [11]: 0.00068 µg/mL (≈ 0.000535 µM) | IC50 [12]: 0.15945 µg/mL (≈ 0.126 µM) | Ki [12]: 0.17901 µg/mL (≈ 0.141 µM) | IC50 [13]: 5.199 µg/mL (≈ 4.09 µM) | Ki [13]: 5.7065 µg/mL (≈ 4.49 µM) | MIC (Candida parapsilosis [14]): 1.6 µg/mL (≈ 1.26 µM) | IC50 [15]: 0.11235 µg/mL (≈ 0.0884 µM) | Ki [15]: 0.51 µg/mL (≈ 0.401 µM) | MIC (Candida parapsilosis [16]): 1.26 µg/mL (≈ 0.992 µM) | MIC (Candida albicans [17]): 0.03 µg/mL (≈ 0.0236 µM) | MIC (Nakaseomyces glabratus [18]): 0.06 µg/mL (≈ 0.0472 µM) | MIC (Candida metapsilosis [19]): 1.59 µg/mL (≈ 1.25 µM) | IC50 [20]: 0.05825 µg/mL (≈ 0.0459 µM) | Ki [20]: 0.0275 µg/mL (≈ 0.0216 µM) | IC50 [21]: 0.34083 µg/mL (≈ 0.268 µM) | Ki [21]: 0.486 µg/mL (≈ 0.383 µM) | MIC (Saccharomyces cerevisiae [22]): 0.5 µg/mL (≈ 0.394 µM) | MIC (Candida orthopsilosis [23]): 0.63 µg/mL (≈ 0.496 µM) | IC50 [24]: 0.07032 µg/mL (≈ 0.0554 µM) | Ki [24]: 0.266 µg/mL (≈ 0.209 µM) | MIC (Candida albicans [25]): 0.02 µg/mL (≈ 0.0157 µM) | IC50 [26]: 0.11373 µg/mL (≈ 0.0895 µM) | Ki [26]: 0.3825 µg/mL (≈ 0.301 µM) | MIC (Candida albicans [27]): 0.25 µg/mL (≈ 0.197 µM) | IC50 [28]: 0.49363 µg/mL (≈ 0.389 µM) | Ki [28]: 0.261 µg/mL (≈ 0.205 µM) | IC50 [29]: 0.07752 µg/mL (≈ 0.061 µM) | Ki [29]: 0.248 µg/mL (≈ 0.195 µM) | MIC (Candida metapsilosis [30]): 1.59 µg/mL (≈ 1.25 µM) | MIC (Nakaseomyces glabratus [31]): 0.4 µg/mL (≈ 0.315 µM)
